Test results reported in ChEMBL document CHEMBL4152188, “Design, synthesis and biological evaluation of C(4) substituted monobactams as antibacterial agents against multidrug-resistant Gram-negative bacteria” (Eur J Med Chem, 2018).
Converted amounts (≈) assume the structure as drawn.

Legend:
Format in all cases: functional
Pseudomonas aeruginosa [1] = assay: Antibacterial activity against IMP-4 producing Pseudomonas aeruginosa isolate 209321 after 18 hrs by CLSI broth microdilution method; conditions: isolate 209321, 18 h
Pseudomonas aeruginosa [2] = assay: Antibacterial activity against IMP-4 producing Pseudomonas aeruginosa isolate 209471 after 18 hrs in presence of BPL by CLSI broth microdilution method; conditions: isolate 209471, 18 h
Method in brief: (§1)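 CLSI broth microdilution against clinical isolates (ESBL E. coli, KPC-2 MDR K. pneumoniae, IMP-4 MDR P. aeruginosa; five per species). Iron limitation: Mueller-Hinton broth supplemented with 16 mg/liter 2,2'-bipyridyl to complex iron and induce iron uptake systems. Read-out: MIC.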

Escherichia coli [3] = assay: Antibacterial activity against Escherichia coli isolate 210737 after 18 hrs in presence of BPL by CLSI broth microdilution method; conditions: isolate 210737, 18 h; method in brief: as §1
Escherichia coli [4] = assay: Antibacterial activity against extended-spectrum beta-lactamase producing Escherichia coli isolate 212648 after 18 hrs by CLSI broth microdilution method; conditions: isolate 212648, 18 h
Klebsiella pneumoniae [5] = assay: Selectivity index, ratio of MIC for against KPC-2 producing Klebsiella pneumoniae isolate 212229 to MIC for against KPC-2 producing Klebsiella pneumoniae isolate 212229 in presence of BPL
Klebsiella pneumoniae [6] = assay: Antibacterial activity against KPC-2 producing Klebsiella pneumoniae isolate 212229 after 18 hrs by CLSI broth microdilution method; conditions: isolate 212229, 18 h
Klebsiella pneumoniae [7] = assay: Antibacterial activity against KPC-2 producing Klebsiella pneumoniae isolate 212423 after 18 hrs by CLSI broth microdilution method; conditions: isolate 212423, 18 h
Escherichia coli [8] = assay: Antibacterial activity against extended-spectrum beta-lactamase producing Escherichia coli isolate 208687 after 18 hrs in presence of BPL by CLSI broth microdilution method; conditions: isolate 208687, 18 h; method in brief: as §1
Escherichia coli [9] = assay: Antibacterial activity against extended-spectrum beta-lactamase producing Escherichia coli isolate 209285 after 18 hrs by CLSI broth microdilution method; conditions: isolate 209285, 18 h
Pseudomonas aeruginosa [10] = assay: Antibacterial activity against IMP-4 producing Pseudomonas aeruginosa isolate 207272 after 18 hrs in presence of BPL by CLSI broth microdilution method; conditions: isolate 207272, 18 h; method in brief: as §1
Klebsiella pneumoniae [11] = assay: Antibacterial activity against KPC-2 producing Klebsiella pneumoniae isolate 209735 after 18 hrs by CLSI broth microdilution method; conditions: isolate 209735, 18 h
Klebsiella pneumoniae [12] = assay: Selectivity index, ratio of MIC for against KPC-2 producing Klebsiella pneumoniae isolate 209632 to MIC for against KPC-2 producing Klebsiella pneumoniae isolate 209632 in presence of BPL
Klebsiella pneumoniae [13] = assay: Selectivity index, ratio of MIC for against KPC-2 producing Klebsiella pneumoniae isolate 209735 to MIC for against KPC-2 producing Klebsiella pneumoniae isolate 209735 in presence of BPL
Klebsiella pneumoniae [14] = assay: Selectivity index, ratio of MIC for against KPC-2 producing Klebsiella pneumoniae isolate 212232 to MIC for against KPC-2 producing Klebsiella pneumoniae isolate 212232 in presence of BPL
Escherichia coli [15] = assay: Antibacterial activity against extended-spectrum beta-lactamase producing Escherichia coli isolate 106342 after 18 hrs by CLSI broth microdilution method; conditions: isolate 106342, 18 h
Escherichia coli [16] = assay: Selectivity index, ratio of MIC for against extended-spectrum beta-lactamase producing Escherichia coli isolate 209285 to MIC for extended-spectrum beta-lactamase producing Escherichia coli isolate 209285 in presence of BPL
Klebsiella pneumoniae [17] = assay: Antibacterial activity against KPC-2 producing Klebsiella pneumoniae isolate 212232 after 18 hrs in presence of BPL by CLSI broth microdilution method; conditions: isolate 212232, 18 h; method in brief: as §1
Escherichia coli [18] = assay: Antibacterial activity against extended-spectrum beta-lactamase producing Escherichia coli isolate 106342 after 18 hrs in presence of BPL by CLSI broth microdilution method; conditions: isolate 106342, 18 h; method in brief: as §1
Escherichia coli [19] = assay: Antibacterial activity against Escherichia coli isolate 210737 after 18 hrs by CLSI broth microdilution method; conditions: isolate 210737, 18 h
Escherichia coli [20] = assay: Selectivity index, ratio of MIC for against extended-spectrum beta-lactamase producing Escherichia coli isolate 208687 to MIC for extended-spectrum beta-lactamase producing Escherichia coli isolate 208687 in presence of BPL
Klebsiella pneumoniae [21] = assay: Antibacterial activity against KPC-2 producing Klebsiella pneumoniae isolate 209632 after 18 hrs by CLSI broth microdilution method; conditions: isolate 209632, 18 h
Escherichia coli [22] = assay: Selectivity index, ratio of MIC for against extended-spectrum beta-lactamase producing Escherichia coli isolate 106342 to MIC for extended-spectrum beta-lactamase producing Escherichia coli isolate 106342 in presence of BPL
Pseudomonas aeruginosa [23] = assay: Selectivity index, ratio of MIC for against IMP-4 producing Pseudomonas aeruginosa isolate 208247 to MIC for against IMP-4 producing Pseudomonas aeruginosa isolate 208247 in presence of BPL
Escherichia coli [24] = assay: Selectivity index, ratio of MIC for against Escherichia coli isolate 210737 to MIC for Escherichia coli isolate 210737 in presence of BPL
Klebsiella pneumoniae [25] = assay: Antibacterial activity against KPC-2 producing Klebsiella pneumoniae isolate 212229 after 18 hrs in presence of BPL by CLSI broth microdilution method; conditions: isolate 212229, 18 h; method in brief: as §1
Klebsiella pneumoniae [26] = assay: Antibacterial activity against KPC-2 producing Klebsiella pneumoniae isolate 212423 after 18 hrs in presence of BPL by CLSI broth microdilution method; conditions: isolate 212423, 18 h; method in brief: as §1
Klebsiella pneumoniae [27] = assay: Antibacterial activity against KPC-2 producing Klebsiella pneumoniae isolate 209632 after 18 hrs in presence of BPL by CLSI broth microdilution method; conditions: isolate 209632, 18 h; method in brief: as §1
Pseudomonas aeruginosa [28] = assay: Antibacterial activity against IMP-4 producing Pseudomonas aeruginosa isolate 212886 after 18 hrs by CLSI broth microdilution method; conditions: isolate 212886, 18 h
Escherichia coli [29] = assay: Antibacterial activity against extended-spectrum beta-lactamase producing Escherichia coli isolate 212648 after 18 hrs in presence of BPL by CLSI broth microdilution method; conditions: isolate 212648, 18 h; method in brief: as §1
Escherichia coli [30] = assay: Antibacterial activity against extended-spectrum beta-lactamase producing Escherichia coli isolate 209285 after 18 hrs in presence of BPL by CLSI broth microdilution method; conditions: isolate 209285, 18 h; method in brief: as §1
Pseudomonas aeruginosa [31] = assay: Antibacterial activity against IMP-4 producing Pseudomonas aeruginosa isolate 208247 after 18 hrs in presence of BPL by CLSI broth microdilution method; conditions: isolate 208247, 18 h; method in brief: as §1
Pseudomonas aeruginosa [32] = assay: Selectivity index, ratio of MIC for against IMP-4 producing Pseudomonas aeruginosa isolate 212886 to MIC for against IMP-4 producing Pseudomonas aeruginosa isolate 212886 in presence of BPL
Pseudomonas aeruginosa [33] = assay: Antibacterial activity against IMP-4 producing Pseudomonas aeruginosa isolate 212886 after 18 hrs in presence of BPL by CLSI broth microdilution method; conditions: isolate 212886, 18 h; method in brief: as §1
Pseudomonas aeruginosa [34] = assay: Selectivity index, ratio of MIC for against IMP-4 producing Pseudomonas aeruginosa isolate 209471 to MIC for against IMP-4 producing Pseudomonas aeruginosa isolate 209471 in presence of BPL
Klebsiella pneumoniae [35] = assay: Antibacterial activity against KPC-2 producing Klebsiella pneumoniae isolate 209735 after 18 hrs in presence of BPL by CLSI broth microdilution method; conditions: isolate 209735, 18 h; method in brief: as §1
Klebsiella pneumoniae [36] = assay: Antibacterial activity against KPC-2 producing Klebsiella pneumoniae isolate 212232 after 18 hrs by CLSI broth microdilution method; conditions: isolate 212232, 18 h
Pseudomonas aeruginosa [37] = assay: Selectivity index, ratio of MIC for against IMP-4 producing Pseudomonas aeruginosa isolate 207272 to MIC for against IMP-4 producing Pseudomonas aeruginosa isolate 207272 in presence of BPL
Pseudomonas aeruginosa [38] = assay: Antibacterial activity against IMP-4 producing Pseudomonas aeruginosa isolate 207272 after 18 hrs by CLSI broth microdilution method; conditions: isolate 207272, 18 h
Klebsiella pneumoniae [39] = assay: Selectivity index, ratio of MIC for against KPC-2 producing Klebsiella pneumoniae isolate 212423 to MIC for against KPC-2 producing Klebsiella pneumoniae isolate 212423 in presence of BPL
Pseudomonas aeruginosa [40] = assay: Antibacterial activity against IMP-4 producing Pseudomonas aeruginosa isolate 209321 after 18 hrs in presence of BPL by CLSI broth microdilution method; conditions: isolate 209321, 18 h; method in brief: as §1
Pseudomonas aeruginosa [41] = assay: Selectivity index, ratio of MIC for against IMP-4 producing Pseudomonas aeruginosa isolate 209321 to MIC for against IMP-4 producing Pseudomonas aeruginosa isolate 209321 in presence of BPL
Escherichia coli [42] = assay: Selectivity index, ratio of MIC for against extended-spectrum beta-lactamase producing Escherichia coli isolate 212648 to MIC for extended-spectrum beta-lactamase producing Escherichia coli isolate 212648 in presence of BPL
Pseudomonas aeruginosa [43] = assay: Antibacterial activity against IMP-4 producing Pseudomonas aeruginosa isolate 209471 after 18 hrs by CLSI broth microdilution method; conditions: isolate 209471, 18 h
Escherichia coli [44] = assay: Antibacterial activity against extended-spectrum beta-lactamase producing Escherichia coli isolate 208687 after 18 hrs by CLSI broth microdilution method; conditions: isolate 208687, 18 h
Pseudomonas aeruginosa [45] = assay: Antibacterial activity against IMP-4 producing Pseudomonas aeruginosa isolate 208247 after 18 hrs by CLSI broth microdilution method; conditions: isolate 208247, 18 h

MIC (Pseudomonas aeruginosa [1]): 32 µg/mL (≈ 57.5 µM)
MIC (Pseudomonas aeruginosa [2]): 32 µg/mL
MIC (Escherichia coli [3]): 0.5 µg/mL
MIC (Escherichia coli [4]): 2 µg/mL (≈ 3.59 µM)
MIC (Klebsiella pneumoniae [6]): 32 µg/mL (≈ 57.5 µM)
MIC (Klebsiella pneumoniae [7]): > 64 µg/mL
MIC (Escherichia coli [8]): 0.5 µg/mL
MIC (Escherichia coli [9]): 4 µg/mL (≈ 7.19 µM)
MIC (Pseudomonas aeruginosa [10]): 32 µg/mL
MIC (Klebsiella pneumoniae [11]): > 64 µg/mL
MIC (Escherichia coli [15]): 2 µg/mL (≈ 3.59 µM)
MIC (Klebsiella pneumoniae [17]): 4 µg/mL
MIC (Escherichia coli [18]): 1 µg/mL
MIC (Escherichia coli [19]): 4 µg/mL (≈ 7.19 µM)
MIC (Klebsiella pneumoniae [21]): > 64 µg/mL
MIC (Klebsiella pneumoniae [25]): 8 µg/mL
MIC (Klebsiella pneumoniae [26]): 8 µg/mL
MIC (Klebsiella pneumoniae [27]): 16 µg/mL
MIC (Pseudomonas aeruginosa [28]): 16 µg/mL (≈ 28.7 µM)
MIC (Escherichia coli [29]): 1 µg/mL
MIC (Escherichia coli [30]): 2 µg/mL
MIC (Pseudomonas aeruginosa [31]): 16 µg/mL
MIC (Pseudomonas aeruginosa [33]): 16 µg/mL
MIC (Klebsiella pneumoniae [35]): 8 µg/mL
MIC (Klebsiella pneumoniae [36]): 8 µg/mL (≈ 14.4 µM)
MIC (Pseudomonas aeruginosa [38]): 32 µg/mL (≈ 57.5 µM)
MIC (Pseudomonas aeruginosa [40]): 16 µg/mL
MIC (Pseudomonas aeruginosa [43]): 32 µg/mL (≈ 57.5 µM)
MIC (Escherichia coli [44]): 1 µg/mL (≈ 1.8 µM)
MIC (Pseudomonas aeruginosa [45]): 16 µg/mL (≈ 28.7 µM)
SMILES: CC(C)C(O/N=C(\C(=O)NC1C(=O)N(S(=O)(=O)O)C12CCC2)c1csc(N)n1)c1cc(=O)c(O)cn1O (stereo not given)
Selectivity Index (Klebsiella pneumoniae [5]): 4
Selectivity Index (Klebsiella pneumoniae [12]): >4
Selectivity Index (Klebsiella pneumoniae [13]): >8
Selectivity Index (Klebsiella pneumoniae [14]): 2
Selectivity Index (Escherichia coli [16]): 2
Selectivity Index (Escherichia coli [20]): 2
Selectivity Index (Escherichia coli [22]): 2
Selectivity Index (Pseudomonas aeruginosa [23]): 1
Selectivity Index (Escherichia coli [24]): 8
Selectivity Index (Pseudomonas aeruginosa [32]): 1
Selectivity Index (Pseudomonas aeruginosa [34]): 1
Selectivity Index (Pseudomonas aeruginosa [37]): 1
Selectivity Index (Klebsiella pneumoniae [39]): >8
Selectivity Index (Pseudomonas aeruginosa [41]): 2
Selectivity Index (Escherichia coli [42]): 2
